Measured values as given in ChEMBL document CHEMBL2331439 (J Med Chem, 2013).

Tests used:
[1] = biological target: Vascular endothelial growth factor receptor 2 (Homo sapiens, UniProt P35968); assay: Inhibition of recombinant KDR (unknown origin) by FRET-based Z'-LYTE assay
[2] = biological target: Casein kinase I isoform gamma-2 (Homo sapiens) (UniProt P78368); assay: Inhibition of recombinant CSNK1G2 (unknown origin) at 5 uM by FRET-based Z'-LYTE assay
Method in brief: (§1)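 Single-point panel screen at 5 μM in duplicate. ATP is at the apparent Km of each kinase, and the Z'-LYTE FRET peptide substrate is used. Each point has two control wells: a protease control for interference with development and a fluorescence control for interference with the FRET read-out. Values above 100% are treated as maximal inhibition and values below 0% as none.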

[3] = biological target: Dual specificity tyrosine-phosphorylation-regulated kinase 3 (Homo sapiens) (UniProt O43781); assay: Inhibition of recombinant DYRK3 (unknown origin) at 5 uM by FRET-based Z'-LYTE assay; method in brief: as §1
Dual specificity tyrosine-phosphorylation-regulated kinase 3 (Homo sapiens), sequence (O43781 whole entry): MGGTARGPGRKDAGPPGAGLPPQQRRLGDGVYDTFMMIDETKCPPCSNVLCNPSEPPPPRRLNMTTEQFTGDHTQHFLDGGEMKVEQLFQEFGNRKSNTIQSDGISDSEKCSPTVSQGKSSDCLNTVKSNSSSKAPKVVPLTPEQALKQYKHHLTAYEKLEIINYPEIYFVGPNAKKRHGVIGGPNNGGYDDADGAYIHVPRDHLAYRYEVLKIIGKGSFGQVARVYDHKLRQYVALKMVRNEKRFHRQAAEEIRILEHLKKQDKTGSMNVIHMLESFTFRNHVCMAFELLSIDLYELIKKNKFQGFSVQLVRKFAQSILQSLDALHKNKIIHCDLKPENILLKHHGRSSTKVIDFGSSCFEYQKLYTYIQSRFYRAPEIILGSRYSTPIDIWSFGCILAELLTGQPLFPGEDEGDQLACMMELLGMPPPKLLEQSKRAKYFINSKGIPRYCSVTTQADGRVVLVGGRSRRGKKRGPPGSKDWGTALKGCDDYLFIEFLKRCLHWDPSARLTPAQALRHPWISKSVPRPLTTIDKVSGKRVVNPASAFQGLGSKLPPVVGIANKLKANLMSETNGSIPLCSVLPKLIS

[4] = biological target: Tyrosine-protein kinase SYK (Homo sapiens) (UniProt P43405); assay: Inhibition of recombinant SYK (unknown origin) at 5 uM by FRET-based Z'-LYTE assay
Method in brief: (§2)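 Z'-LYTE FRET peptide (coumarin/fluorescein) phosphorylation was followed by protease development. Wells included a protease control for interference with development and a fluorescence control for interference with the FRET read. Values above 100% or below 0% were treated as maximal or no inhibition.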

[5] = biological target: T1, RAC-alpha serine/threonine-protein kinase (Homo sapiens, UniProt P31749); assay: Inhibition of recombinant AKT1 (unknown origin) at 5 uM by FRET-based Z'-LYTE assay; method in brief: as §1
T1 sequence (P31749 whole entry): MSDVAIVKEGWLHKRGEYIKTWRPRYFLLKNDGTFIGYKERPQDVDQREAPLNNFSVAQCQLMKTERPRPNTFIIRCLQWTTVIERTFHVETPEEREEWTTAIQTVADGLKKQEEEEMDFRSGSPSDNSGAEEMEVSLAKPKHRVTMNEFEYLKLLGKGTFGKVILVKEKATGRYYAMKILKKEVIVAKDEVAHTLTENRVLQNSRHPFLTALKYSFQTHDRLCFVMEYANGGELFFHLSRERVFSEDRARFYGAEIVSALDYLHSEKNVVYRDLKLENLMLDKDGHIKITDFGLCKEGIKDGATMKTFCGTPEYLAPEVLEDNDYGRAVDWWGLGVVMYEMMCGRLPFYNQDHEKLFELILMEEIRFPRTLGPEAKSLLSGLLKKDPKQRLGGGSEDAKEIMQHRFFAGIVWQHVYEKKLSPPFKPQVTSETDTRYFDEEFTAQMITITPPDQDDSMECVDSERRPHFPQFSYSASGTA

[6] = biological target: RAC-beta serine/threonine-protein kinase (Homo sapiens, UniProt P31751); assay: Inhibition of recombinant AKT2 (unknown origin) by FRET-based Z'-LYTE assay
[7] = biological target: RAF proto-oncogene serine/threonine-protein kinase (Homo sapiens, UniProt P04049); assay: Inhibition of recombinant RAF1 (unknown origin) by cascade reaction assay
[8] = biological target: Mitogen-activated protein kinase kinase kinase kinase 4 (Homo sapiens) (UniProt O95819); assay: Inhibition of recombinant MAP4K4 (unknown origin) at 5 uM by FRET-based Z'-LYTE assay; method in brief: as §1
[9] = biological target: Serine/threonine-protein kinase PLK1 (Homo sapiens) (UniProt P53350); assay: Inhibition of recombinant PLK1 (unknown origin) at 5 uM by FRET-based Z'-LYTE assay; method in brief: as §1
[10] = biological target: Cyclin-dependent kinase 1/cyclin B1 (Homo sapiens) (UniProt P06493+P14635); assay: Inhibition of recombinant CDK1/cyclin B (unknown origin) at 5 uM by FRET-based Z'-LYTE assay; type: protein-complex assay; method in brief: as §1
[11] = biological target: Mitogen-activated protein kinase 14 (Homo sapiens, UniProt Q16539); assay: Inhibition of recombinant MAPK14 (unknown origin) by FRET-based Z'-LYTE assay
Mitogen-activated protein kinase 14, sequence (Q16539 whole entry): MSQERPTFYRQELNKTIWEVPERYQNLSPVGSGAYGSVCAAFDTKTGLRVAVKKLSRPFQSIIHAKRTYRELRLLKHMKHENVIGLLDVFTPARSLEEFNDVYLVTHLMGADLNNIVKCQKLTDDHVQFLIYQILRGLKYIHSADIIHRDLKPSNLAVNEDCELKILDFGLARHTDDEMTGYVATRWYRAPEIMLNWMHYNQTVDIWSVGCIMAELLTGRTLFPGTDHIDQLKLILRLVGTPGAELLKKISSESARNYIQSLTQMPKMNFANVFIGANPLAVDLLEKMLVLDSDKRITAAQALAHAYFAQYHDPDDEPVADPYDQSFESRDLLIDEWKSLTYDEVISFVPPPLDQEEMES

[12] = biological target: Serine/threonine-protein kinase Chk1 (Homo sapiens) (UniProt O14757); assay: Inhibition of recombinant CHEK1 (unknown origin) at 5 uM by FRET-based Z'-LYTE assay; method in brief: as §1
[13] = biological target: T1, RAC-alpha serine/threonine-protein kinase; assay: Inhibition of recombinant AKT1 (unknown origin) by FRET-based Z'-LYTE assay
[14] = biological target: Mitogen-activated protein kinase 8 (Homo sapiens) (UniProt P45983); assay: Inhibition of recombinant MAPK8 (unknown origin) at 5 uM by FRET-based Z'-LYTE assay; method in brief: as §1
[15] = biological target: Mitogen-activated protein kinase 1 (Homo sapiens, UniProt P28482); assay: Inhibition of recombinant ERK2 (unknown origin) by FRET-based Z'-LYTE assay
[16] = biological target: Hepatocyte growth factor receptor (Homo sapiens) (UniProt P08581); assay: Inhibition of recombinant MET (unknown origin) at 5 uM by FRET-based Z'-LYTE assay; method in brief: as §1
[17] = biological target: Angiopoietin-1 receptor (Homo sapiens) (UniProt Q02763); assay: Inhibition of recombinant TEK (unknown origin) at 5 uM by FRET-based Z'-LYTE assay; method in brief: as §2
Angiopoietin-1 receptor (Homo sapiens), sequence (Q02763 whole entry): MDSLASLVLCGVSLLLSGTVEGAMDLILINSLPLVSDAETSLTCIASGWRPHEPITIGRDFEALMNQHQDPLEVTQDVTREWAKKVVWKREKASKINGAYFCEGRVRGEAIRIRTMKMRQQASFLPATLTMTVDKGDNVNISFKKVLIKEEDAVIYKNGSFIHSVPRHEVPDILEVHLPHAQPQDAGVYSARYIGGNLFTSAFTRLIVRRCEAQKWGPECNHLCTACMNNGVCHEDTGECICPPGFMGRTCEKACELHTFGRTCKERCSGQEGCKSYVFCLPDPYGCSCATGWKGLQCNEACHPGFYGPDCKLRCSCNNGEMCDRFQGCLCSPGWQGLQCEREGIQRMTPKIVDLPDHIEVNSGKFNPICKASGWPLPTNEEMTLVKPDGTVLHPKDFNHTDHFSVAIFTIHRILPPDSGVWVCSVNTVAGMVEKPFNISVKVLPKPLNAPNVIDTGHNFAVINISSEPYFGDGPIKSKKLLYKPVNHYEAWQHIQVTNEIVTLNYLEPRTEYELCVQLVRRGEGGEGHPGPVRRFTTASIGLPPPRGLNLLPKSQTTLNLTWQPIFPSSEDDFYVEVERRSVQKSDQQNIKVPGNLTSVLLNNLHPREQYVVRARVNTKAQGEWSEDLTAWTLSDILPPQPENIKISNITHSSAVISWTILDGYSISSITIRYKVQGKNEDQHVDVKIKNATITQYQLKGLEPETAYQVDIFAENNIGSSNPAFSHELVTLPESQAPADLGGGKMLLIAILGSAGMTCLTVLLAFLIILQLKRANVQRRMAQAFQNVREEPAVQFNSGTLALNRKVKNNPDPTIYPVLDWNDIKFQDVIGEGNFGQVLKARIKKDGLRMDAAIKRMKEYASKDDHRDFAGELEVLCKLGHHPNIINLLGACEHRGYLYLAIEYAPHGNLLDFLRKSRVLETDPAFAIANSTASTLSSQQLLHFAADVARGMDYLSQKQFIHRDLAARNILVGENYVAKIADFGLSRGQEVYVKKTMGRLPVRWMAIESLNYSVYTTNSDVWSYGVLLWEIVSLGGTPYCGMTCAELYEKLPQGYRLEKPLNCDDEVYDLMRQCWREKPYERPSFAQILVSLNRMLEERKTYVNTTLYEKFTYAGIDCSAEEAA

[18] = biological target: Interleukin-1 receptor-associated kinase 4 (Homo sapiens) (UniProt Q9NWZ3); assay: Inhibition of recombinant IRAK4 (unknown origin) at 5 uM by FRET-based Z'-LYTE assay; method in brief: as §1
[19] = biological target: MAP kinase-activated protein kinase 2 (Homo sapiens, UniProt P49137); assay: Inhibition of recombinant MAPKAPK2 (unknown origin) by FRET-based Z'-LYTE assay
[20] = biological target: Phosphatidylinositol 4,5-bisphosphate 3-kinase catalytic subunit gamma isoform (Homo sapiens) (UniProt P48736); assay: Inhibition of recombinant PIK3CG (unknown origin) at 5 uM after 1 hr by FRET-based adapta assay
Method in brief: (§3)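 After inhibitor and all reaction components are added, the reaction runs for 1 h. ADP formed by the kinase displaces an antibody-tracer complex, so reduced ADP gives a high TR-FRET signal. Inhibition is calculated against a control.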

[21] = biological target: Inhibitor of nuclear factor kappa-B kinase subunit epsilon (Homo sapiens) (UniProt Q14164); assay: Inhibition of recombinant IKBKE (unknown origin) at 5 uM by FRET-based Z'-LYTE assay; method in brief: as §1
[22] = biological target: Protein kinase C beta type (Homo sapiens) (UniProt P05771); assay: Inhibition of recombinant PRKCB1 (unknown origin) at 5 uM by FRET-based Z'-LYTE assay; method in brief: as §2
Protein kinase C beta type (Homo sapiens), sequence (P05771 2-671 limits assumed): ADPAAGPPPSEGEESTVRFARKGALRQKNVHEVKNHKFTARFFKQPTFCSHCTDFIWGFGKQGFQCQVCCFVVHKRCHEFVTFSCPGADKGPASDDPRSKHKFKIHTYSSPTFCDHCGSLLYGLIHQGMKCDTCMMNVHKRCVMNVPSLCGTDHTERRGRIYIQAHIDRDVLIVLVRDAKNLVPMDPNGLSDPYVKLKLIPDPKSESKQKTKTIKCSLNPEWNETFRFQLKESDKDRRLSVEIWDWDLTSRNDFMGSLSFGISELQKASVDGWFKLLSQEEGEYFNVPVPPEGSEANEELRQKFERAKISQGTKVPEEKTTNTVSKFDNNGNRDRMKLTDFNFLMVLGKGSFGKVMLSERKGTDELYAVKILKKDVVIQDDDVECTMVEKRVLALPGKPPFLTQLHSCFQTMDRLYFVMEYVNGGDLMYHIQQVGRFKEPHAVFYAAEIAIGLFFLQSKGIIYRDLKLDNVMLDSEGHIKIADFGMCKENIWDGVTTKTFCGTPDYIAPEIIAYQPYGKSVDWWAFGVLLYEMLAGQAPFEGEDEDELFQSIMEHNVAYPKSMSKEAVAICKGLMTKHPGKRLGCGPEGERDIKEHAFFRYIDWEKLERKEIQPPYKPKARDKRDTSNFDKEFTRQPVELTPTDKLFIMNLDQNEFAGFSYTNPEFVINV

[23] = biological target: AMP-activated protein kinase (AMPK) alpha-1/beta-1/gamma-1 (Homo sapiens, UniProt P54619+Q13131+Q9Y478); assay: Inhibition of recombinant AMPK A1/B1/G1 (unknown origin) by FRET-based Z'-LYTE assay; type: protein-complex assay
[24] = biological target: Cyclin-dependent kinase 7/ cyclin H (Homo sapiens) (UniProt P51946+P50613); assay: Inhibition of recombinant CDK7/cyclin H/MNAT1 (unknown origin) at 5 uM after 1 hr by FRET-based adapta assay; type: protein-complex assay; method in brief: as §3
[25] = biological target: Activin receptor type-1B (Homo sapiens) (UniProt P36896); assay: Inhibition of recombinant ACVR1B (unknown origin) at 5 uM by FRET-based Z'-LYTE assay; method in brief: as §1
[26] = biological target: High affinity nerve growth factor receptor (Homo sapiens) (UniProt P04629); assay: Inhibition of recombinant NTRK1 (unknown origin) at 5 uM by FRET-based Z'-LYTE assay; method in brief: as §1
[27] = biological target: Tyrosine-protein kinase BTK (Homo sapiens) (UniProt Q06187); assay: Inhibition of recombinant BTK (unknown origin) at 5 uM by FRET-based Z'-LYTE assay; method in brief: as §1
[28] = biological target: Epidermal growth factor receptor (Homo sapiens) (UniProt P00533); assay: Inhibition of recombinant EGFR (unknown origin) at 5 uM by FRET-based Z'-LYTE assay; method in brief: as §1
Epidermal growth factor receptor (Homo sapiens), sequence (P00533 whole entry): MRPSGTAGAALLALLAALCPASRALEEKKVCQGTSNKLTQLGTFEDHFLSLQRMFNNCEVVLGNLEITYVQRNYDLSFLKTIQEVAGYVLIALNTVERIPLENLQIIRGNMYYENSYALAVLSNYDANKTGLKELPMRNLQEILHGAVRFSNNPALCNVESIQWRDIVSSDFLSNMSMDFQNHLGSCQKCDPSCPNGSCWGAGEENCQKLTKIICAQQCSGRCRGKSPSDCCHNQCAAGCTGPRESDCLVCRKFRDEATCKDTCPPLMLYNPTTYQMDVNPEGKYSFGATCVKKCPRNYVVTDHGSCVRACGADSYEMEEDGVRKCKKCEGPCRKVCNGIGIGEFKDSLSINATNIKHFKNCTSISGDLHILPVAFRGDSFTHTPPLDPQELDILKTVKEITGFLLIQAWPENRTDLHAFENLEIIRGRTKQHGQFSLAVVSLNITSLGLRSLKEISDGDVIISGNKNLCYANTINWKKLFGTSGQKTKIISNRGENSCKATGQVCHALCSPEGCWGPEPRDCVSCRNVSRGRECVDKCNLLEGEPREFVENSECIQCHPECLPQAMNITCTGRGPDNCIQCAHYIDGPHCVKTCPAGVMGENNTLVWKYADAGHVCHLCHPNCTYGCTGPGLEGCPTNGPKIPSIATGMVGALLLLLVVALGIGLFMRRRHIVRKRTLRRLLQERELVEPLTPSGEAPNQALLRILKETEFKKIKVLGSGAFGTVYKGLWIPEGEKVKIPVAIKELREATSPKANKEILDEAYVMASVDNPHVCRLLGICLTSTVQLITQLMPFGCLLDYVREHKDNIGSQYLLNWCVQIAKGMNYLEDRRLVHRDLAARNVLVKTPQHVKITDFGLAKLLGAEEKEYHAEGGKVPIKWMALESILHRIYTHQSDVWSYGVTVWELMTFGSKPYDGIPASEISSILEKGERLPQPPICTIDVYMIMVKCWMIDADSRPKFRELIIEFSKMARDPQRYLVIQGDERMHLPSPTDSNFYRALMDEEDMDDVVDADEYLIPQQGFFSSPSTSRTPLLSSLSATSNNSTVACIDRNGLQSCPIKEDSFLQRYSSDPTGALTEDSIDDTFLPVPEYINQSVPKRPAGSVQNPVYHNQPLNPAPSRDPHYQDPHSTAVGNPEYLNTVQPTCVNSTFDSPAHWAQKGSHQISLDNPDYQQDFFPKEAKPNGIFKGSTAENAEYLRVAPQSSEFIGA

[29] = biological target: AMP-activated protein kinase (AMPK) alpha-1/beta-1/gamma-1 (Homo sapiens) (UniProt P54619+Q9Y478+Q13131); assay: Inhibition of recombinant AMPK A1/B1/G1 (unknown origin) at 5 uM by FRET-based Z'-LYTE assay; type: protein-complex assay; method in brief: as §1
[30] = biological target: Phosphorylase b kinase gamma catalytic chain, liver/testis isoform (Homo sapiens) (UniProt P15735); assay: Inhibition of recombinant PHKG2 (unknown origin) at 5 uM by FRET-based Z'-LYTE assay; method in brief: as §1

Casein kinase I isoform gamma-2 (Homo sapiens), sequence (P78368 whole entry, looked up, canonical isoform): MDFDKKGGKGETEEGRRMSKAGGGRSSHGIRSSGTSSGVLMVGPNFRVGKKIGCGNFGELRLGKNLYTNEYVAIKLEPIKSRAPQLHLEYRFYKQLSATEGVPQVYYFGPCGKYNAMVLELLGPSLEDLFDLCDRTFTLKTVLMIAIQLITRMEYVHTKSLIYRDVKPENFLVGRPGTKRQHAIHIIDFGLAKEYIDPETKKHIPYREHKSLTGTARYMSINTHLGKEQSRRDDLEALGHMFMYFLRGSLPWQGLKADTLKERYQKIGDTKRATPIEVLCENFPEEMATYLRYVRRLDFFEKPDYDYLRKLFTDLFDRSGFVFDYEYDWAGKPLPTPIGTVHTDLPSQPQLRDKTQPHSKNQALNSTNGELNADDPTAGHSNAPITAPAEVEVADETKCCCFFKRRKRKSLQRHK

O=C1/C(=C/c2ccccn2)CNC/C1=C\c1ccccn1
IC50 [1]: 660 nM | inhibition [2]: 12% | inhibition [3]: 48% | inhibition [4]: 45% | inhibition [5]: 107% | IC50 [6]: 20 nM | IC50 [7]: 1600 nM | inhibition [8]: 72% | inhibition [9]: -9% | inhibition [10]: 24% | IC50 [11]: 35000 nM | inhibition [12]: 90% | IC50 [13]: 20 nM | inhibition [14]: 16% | IC50 [15]: 4000 nM | inhibition [16]: 75% | inhibition [17]: 51% | inhibition [18]: 5% | IC50 [19]: 6700 nM | inhibition [20]: 34% | inhibition [21]: 15% | inhibition [22]: 91% | IC50 [23]: 1500 nM | inhibition [24]: 3% | inhibition [25]: 1% | inhibition [26]: 25% | inhibition [27]: 44% | inhibition [28]: -9% | inhibition [29]: 95% | inhibition [30]: 37%
